Published values gathered from unrelated publications.
Each line is one published result; the experiments were not run side by side.
Sample: plasma

COc1ccc(-c2c(Nc3ccccn3)[nH]c3c(C4=CCCCC4)c(-c4ccccc4)nn3c2=O)cc1  AUC(0-t) (human; oral; 150 mg once daily; multiple doses, steady state, patients): 93600 ng·h/mL
CC(C)c1nc(N(C)S(C)(=O)=O)nc(-c2ccc(F)cc2)c1/C=C/[C@@H](O)C[C@@H](O)CC(=O)O  AUC(0-inf) (human; oral; 10 mg; single dose, healthy volunteers): 36.7 ng·h/mL
O=C(COc1ccc(Cl)cc1)NC12CC(c3nnc([C@H]4C[C@@H](OC(F)(F)F)C4)o3)(C1)C2  AUC (human; oral; 45 mg; multiple doses, once daily, steady state, healthy volunteers): 36.5 µM·h
COc1ccc2c(c1)CN(C(=O)CCN1CCC(Cc3ccccc3)CC1)CC[S@@+]2[O-]  AUC(0-inf) (male human; intravenous; 0.05 mg/kg; healthy volunteers): 250 ng·h/mL
COc1ccc(F)cc1C(=O)NCc1ccc(-c2nn([C@@H](C)C(F)(F)F)c(N)c2C(N)=O)cc1  AUC(0-inf) (human; oral; 200 mg; single dose, fasted, healthy volunteers): 85100 ng·h/mL
C=CC(=O)NC1CCN(c2ncc3ncnc(Nc4ccc(Oc5ccc6c(c5)ncn6C)c(C)c4)c3n2)CC1  AUC(0-inf) (male human; oral; 60 mg; single dose, healthy volunteers): 14.2 µM·h
CC(C)c1nc(N(C)S(C)(=O)=O)nc(-c2ccc(F)cc2)c1/C=C/[C@@H](O)C[C@@H](O)CC(=O)O  AUC (human; oral; 10 mg): 60.3 ng·h/mL
CC(C)n1c(C2CCNCC2)nc2c([N+](=O)[O-])c(Br)c(Br)cc21  AUC(0-t) (human; oral; 75 mg; patients): 288 ng·h/mL
CC(=O)N(C)[C@H]1CCN(C(=O)c2cnc3c(c2)C[C@](C)(c2ccc(F)cc2)N3)C1  AUC(0-inf) (male human; oral; 30 mg; multiple doses, once daily): 3.99 µM·h
OC[C@H]1O[C@@H](c2cc(Cc3ccc(C4CC4)cc3)c(Cl)c3c2CCO3)[C@H](O)[C@@H](O)[C@@H]1O  AUC(0-inf) (human; oral; 0.3 mg; single dose, fed): 31 ng·h/mL
